Experimental data pooled from the literature.
Protocols differ between the studies behind these lines.
HIPK4: Homeodomain-interacting protein kinase 4 (HIPK4, Homo sapiens, UniProt Q8NE63)
MAOA: Amine oxidase [flavin-containing] A (MAOA, Homo sapiens, UniProt P21397)
Rps6ka1: Ribosomal protein S6 kinase alpha-1 (Rps6ka1, Rattus norvegicus, UniProt Q63531)
CDKL2: Cyclin-dependent kinase-like 2 (CDKL2, Homo sapiens, UniProt Q92772)

O=C(O)c1ccc2c(c1)nc(NCCc1ccccc1)c1ccncc12  remaining activity (HIPK4; enzyme activity, inhibitor, radiometric; 1 µM): 5%
O=C(Nc1ccc([N+](=O)[O-])cc1)c1cc(Cl)ccc1O  inhibition (MAOA; enzyme activity, inhibitor; 1 µM, 20 min): 45%
Oc1c(Br)cc(Oc2ccc(Br)cc2Br)cc1Br  Km (Sulfotransferase 1B1 (SULT1B1, Homo sapiens, UniProt O43704); enzyme activity, substrate): 44 µM
CC1(C)CCC2=C(O1)c1ccccc1C(=O)C2=O  remaining activity (TcPGFS (Trypanosoma cruzi, UniProt Q8I6L9); enzyme activity, inhibitor; 200 µM): 86%
O=C(Nc1ccc([N+](=O)[O-])cc1[N+](=O)[O-])c1ccccc1  inhibition (MAOA; enzyme activity, inhibitor; 1 µM, 20 min): 82%
O=C(O)c1ccc2c(c1)nc(Nc1ccc(Cl)cc1)c1ccncc12  remaining activity (HIPK4; enzyme activity, inhibitor, radiometric; 1 µM): 116%
Cc1cnc(NC2CCOCC2)nc1-n1cnc(C(=O)NC(CN)c2cc(F)cc(Cl)c2)c1 (centres unmarked)  remaining activity (Rps6ka1; enzyme activity, inhibitor, radiometric; 1 µM): 53%
Cc1ccc(NC(=O)c2ccc(C)c(C(F)(F)F)c2)cc1C#Cc1nn(C2CCC(O)CC2)c2ncnc(N)c12 (centres unmarked)  remaining signal (Rps6ka1; cell-free assay; 10 µM): 20%
COc1cccc(Nc2nc3cc(C(=O)O)ccc3c3cnccc23)c1  remaining activity (Homeodomain-interacting protein kinase 3 (HIPK3, Homo sapiens, UniProt Q9H422); enzyme activity, inhibitor, radiometric; 1 µM): 8%
Nc1ncnc2occ(-c3ccc(NC(=O)Nc4cc(C(F)(F)F)ccc4F)cc3)c12  remaining signal (CDKL2; cell-free assay; 20 µM): 0.6%
O=C(Nc1ccc([N+](=O)[O-])cc1Cl)c1ccccc1O  inhibition (MAOA; enzyme activity, inhibitor; 1 µM, 20 min): 20%
N#Cc1cccc(Nc2nc3cc(C(=O)O)ccc3c3cncnc23)c1  remaining activity (HIPK4; enzyme activity, inhibitor, radiometric; 1 µM): 35%
O=C(Nc1ccc([N+](=O)[O-])cc1Cl)c1ccccc1  inhibition (MAOA; enzyme activity, inhibitor; 1 µM, 20 min): 28%
Cc1ccc(C(=O)Nc2ccc(CN3CCN(C)CC3)c(C(F)(F)F)c2)cc1C#Cc1cnc2cccnn12  remaining activity (CDKL2; enzyme activity; 23.5 nM): 0%
COc1cc(Cl)c(C(=O)N[C@@H](CN[C@H]2CC[C@@H](N)CC2)Cc2ccc(C#N)cc2)cc1-c1ccc(CN[C@H](C)c2ccc(C)cc2)o1  remaining activity (Wee1-like protein kinase 2 (WEE2, Homo sapiens, UniProt P0C1S8); enzyme activity, inhibitor; 1 µM): 89%
O=C(Nc1ccc([N+](=O)[O-])cc1Cl)c1ccc(Cl)cc1  inhibition (MAOA; enzyme activity, inhibitor; 1 µM, 20 min): 23%
CCCOc1ccc(OC)c(F)c1C(=O)c1ccc(C(=O)N[C@@H]2CNC[C@H]2NC(=O)c2ccc3[nH]ncc3c2)cc1  remaining activity (Rps6ka1; enzyme activity, inhibitor; 0.75 µM): 78%
